T1: Thymidine kinase (Varicella-zoster virus, UniProt P0C0E6)
T1 sequence (P0C0E6 whole entry): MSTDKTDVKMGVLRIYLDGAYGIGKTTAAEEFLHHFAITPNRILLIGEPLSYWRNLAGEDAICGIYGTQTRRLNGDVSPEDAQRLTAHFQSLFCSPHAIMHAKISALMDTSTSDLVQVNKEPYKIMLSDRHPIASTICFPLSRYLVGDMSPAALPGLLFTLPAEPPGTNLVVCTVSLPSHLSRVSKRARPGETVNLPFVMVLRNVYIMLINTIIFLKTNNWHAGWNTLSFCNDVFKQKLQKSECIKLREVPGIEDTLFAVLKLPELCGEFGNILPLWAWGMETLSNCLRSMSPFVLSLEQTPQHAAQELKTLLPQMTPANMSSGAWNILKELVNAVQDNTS

T2: Thymidine kinase (Varicella-zoster virus) (UniProt P0C0E6)
T2 sequence (whole entry): T1 sequence (P0C0E6 whole entry)

B1: Thymidine kinase (Varicella-zoster virus), P0C0E6 (protein)
chain: T1 sequence (P0C0E6 whole entry)

Assays:
[1] = Cytotoxicity against human HEL cells assessed as alteration of cell morphology by microscopy; type: cell-based
Method in brief: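 Confluent human embryonic lung (HEL) cell cultures, run in parallel with a VZV plaque-reduction assay. Compound added at varying concentrations in duplicate. Cells were examined by microscope for altered morphology. MCC is the lowest compound concentration that gives a microscopically detectable change in cell morphology.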

Thymidine kinase = target: T1, Thymidine kinase; test: Displacement of [CH3-3H]deoxythymidine from Varicella zoster virus recombinant thymidine kinase after 30 mins; parameters: species or system Human alphaherpesvirus 3
Method in brief: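 Inhibition of VZV TK phosphorylation of 1 µM [CH3-3H]dThd (0.1 µCi) in 50 mM Tris-HCl pH 8.0, 2.5 mM MgCl2, 10 mM DTT, 2.5 mM ATP, 10 mM NaF, 1 mg/mL BSA. Reaction started with enzyme, 37 °C for 30 min. Product captured on DE-81 discs, washed in ammonium formate then ethanol, and counted by scintillation. IC50 is the concentration inhibiting phosphorylation by 50%.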

Human alphaherpesvirus 3 [2] = test: Antiviral activity against Varicella zoster virus OKA infected human HEL cells assessed as reduction in viral plaque formation after 5 days; type: functional, cell-based; details: Human alphaherpesvirus 3, strain Oka vaccine, 120 h
Method in brief: (§1)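 Confluent HEL cells infected with VZV at 20 PFU/well for 2 h. Residual virus removed, then compound added at varying concentrations in duplicate. Plaques counted after 5 days.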

[3] = target: T2, Thymidine kinase (Varicella-zoster virus); test: Ratio of Vmax to Km for Varicella zoster virus recombinant thymidine kinase; details: Human alphaherpesvirus 3
Method in brief: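 Km and Vmax for each compound as VZV TK substrate, from monophosphate formation at 0.5, 2, 5 and 12.5 µM compound. Enzyme in Tris-HCl pH 8 with 2.5 mM ATP and MgCl2, 37 °C, 60 min. Product quantified by reversed-phase HPLC with fluorescence detection (ex 340/em 415 nm).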

Human alphaherpesvirus 3 [4] = test: Antiviral activity against thymidine kinase deficient Varicella zoster virus 07/1 infected human HEL cells assessed as reduction in viral plaque formation after 5 days; type: functional, organism-based; details: Human alphaherpesvirus 3, 07/1, HEL, 120 h; method in brief: as §1
Human alphaherpesvirus 3 [5] = test: Antiviral activity against Varicella zoster virus YS infected human HEL cells assessed as reduction in viral plaque formation after 5 days; type: functional, organism-based; details: Human alphaherpesvirus 3, YS, 120 h
Method in brief: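 Confluent HEL cells infected with VZV at 20 PFU/well for 2 h. Residual virus removed, then compound added at varying concentrations in duplicate. Plaques counted after 5 days. EC50 is the concentration reducing plaque formation by 50% versus untreated controls.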

[6] = substrate: CCCCCc1ccc(-c2cc3cn([C@@H]4O[C@H](CO)[C@@H](O)[C@H]4F)c(=O)nc3o2)cc1; test: (§2) Activity at Varicella zoster virus recombinant thymidine kinase assessed as 5-monophosphate BCNA formation after 60 mins by HPLC; details: Human alphaherpesvirus 3
Method in brief: (§3)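 VZV TK (1.5 pg) in 50 mM Tris-HCl pH 8, 2.5 mM MgCl2, 10 mM DTT, 2.5 mM ATP, 10 mM NaF; compound at 0.5, 2, 5 and 12.5 µM in DMSO; 37 °C for 60 min. Stopped in ice-cold methanol and centrifuged. Reversed-phase HPLC with ion-pairing phosphate buffer/acetonitrile gradient; nucleoside and 5'-monophosphate quantified by fluorescence (ex 340, em 415 nm).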

[7] = substrate: CCCCCc1ccc(-c2cc3cn([C@H]4C[C@H](O)[C@@H](CO)O4)c(=O)nc3o2)cc1; test: as §2; details: Human alphaherpesvirus 3; method in brief: as §3
[8] = substrate: CCCCCc1ccc(-c2cc3cn([C@@H]4O[C@H](CO)[C@@H](O)[C@@H]4F)c(=O)nc3o2)cc1; test: as §2; details: Human alphaherpesvirus 3; method in brief: as §3
[9] = substrate: CCCCCc1ccc(-c2cc3cn([C@@H]4O[C@H](CO)[C@@H](O)C4(F)F)c(=O)nc3o2)cc1; test: as §2; details: Human alphaherpesvirus 3; method in brief: as §3

| Molecule | MCC [1] [µM] | IC50 (Thymidine kinase) [µM] | EC50 (Human alphaherpesvirus 3 [2]) [µM] | Ratio [3] | EC50 (Human alphaherpesvirus 3 [4]) [µM] | EC50 (Human alphaherpesvirus 3 [5]) [µM] | Km [6] [µM] | Vmax [6] [µM/h] | Km [7] [µM] | Vmax [7] [µM/h] | Km [8] [µM] | Vmax [8] [µM/h] | Km [9] [µM] | Vmax [9] [µM/h] |
| --- | --- | --- | --- | --- | --- | --- | --- | --- | --- | --- | --- | --- | --- | --- |
| CCCCCc1ccc(-c2cc3cn([C@H]4C[C@H](O)[C@@H](CO)O4)c(=O)nc3o2)cc1 [CF1743] | ≥ 50 | 3.3 |  |  |  |  |  |  |  |  |  |  |  |  |
| CCCCCc1ccc(-c2cc3cn([C@@H]4O[C@H](CO)[C@@H](O)[C@@H]4F)c(=O)nc3o2)cc1 | > 50 | 38 | 0.007 | 45 | > 50 | 0.011 |  |  |  |  |  |  |  |  |
| CCCCCc1ccc(-c2cc3cn([C@@H]4O[C@H](CO)[C@@H](O)[C@H]4F)c(=O)nc3o2)cc1 | > 50 | 2.7 | 0.75 | 7.2 | > 20 |  |  |  |  |  |  |  |  |  |
| CCCCCc1ccc(-c2cc3cn([C@@H]4O[C@H](CO)[C@@H](O)C4(F)F)c(=O)nc3o2)cc1 | ≥ 50 | 13 | 1.5 | 14 | > 50 | 6.7 |  |  |  |  |  |  |  |  |
| B1 |  |  |  |  |  |  | 0.47 | 3.4 | 1.58 | 22 | 1.11 | 50 | 0.95 | 14 |

Source: ChEMBL document CHEMBL1156114 (Bioorg Med Chem Lett, 2009)
